In ChEMBL document CHEMBL3120102, “Structure-based design, synthesis and biological evaluation of novel anthra[1,2-d]imidazole-6,11-dione homologues as potential antitumor agents” (2013):

Tests used:
COLO 205 = test: Cytotoxicity against human COLO205 cells assessed as cell growth at 10 uM after 48 hrs by SRB assay; format: functional; settings: COLO 205, 48 h, read-out: Activity
NCI-H226 = test: Cytotoxicity against human NCI-H226 cells assessed as growth inhibition after 48 hrs by SRB assay; format: functional
Method in brief: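 NCI 60-cell-line screen, five-dose stage: each cell line exposed for 48 h to five concentrations spanning five log steps; cellular protein measured by sulforhodamine B colorimetry. A time-zero cell control and plates without drug are used to derive GI50, TGI and LC50 from log-concentration dose-response curves.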

SF-268 = test: Cytotoxicity against human SF268 cells assessed as cell growth at 10 uM after 48 hrs by SRB assay; format: functional; settings: SF-268, 48 h, read-out: Activity
Method in brief: (§1)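 First stage of the NCI 60 human tumour cell line screen: a single dose is tested against every line. Cell growth is read as cellular protein by sulforhodamine B colorimetry after 48 h of drug exposure, with reference to a time-zero control and to untreated plates.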

LOX IMVI = test: Cytotoxicity against human LOXIMVI cells assessed as cell growth at 10 uM after 48 hrs by SRB assay; format: functional; settings: read-out: Activity
Method in brief: (§2)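 NCI 60-cell-line screen, first stage: compound at a single dose of […] (unit as printed) for 48 h. Cellular protein was measured by sulforhodamine B colorimetry. Growth was determined using a time-zero cell control and plates not exposed to drug.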

SK-MEL-28 = test: Cytotoxicity against human SK-MEL-28 cells assessed as cell growth at 10 uM after 48 hrs by SRB assay; format: functional; settings: SK-MEL-28, 48 h, read-out: Activity; method in brief: as §1
[1] = Cytotoxicity against human H1299 cells assessed as cell viability at 1 uM after 48 hrs by MTT assay; format: functional; settings: NCI-H1299, 48 h, read-out: Activity
Method in brief: (§3)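 About 2×10³ H1299 cells per well were grown for 24 h at 37 °C in 5% CO2. Compound was dissolved in DMSO immediately before use, diluted in complete medium and left on cells for 48 h. MTT was then added for 4 h at 37 °C, followed by SDS/DMF lysis buffer for 16 h at 37 °C. Absorbance was read at 550 nm.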

NCI-H322M = test: Cytotoxicity against human NCI-H322M cells assessed as cell growth at 10 uM after 48 hrs by SRB assay; format: functional; settings: read-out: Activity; method in brief: as §1
SNB-75 = test: Cytotoxicity against human SNB75 cells assessed as cell growth at 10 uM after 48 hrs by SRB assay; format: functional; settings: SNB-75, 48 h, read-out: Activity
Method in brief: (§4)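 First stage of the NCI 60 human tumour cell line screen, with each compound tested at a single dose of 10. Cellular protein measured by sulforhodamine B colorimetry after 48 h drug exposure. Growth is calculated against a time-zero cell control and against plates not exposed to drug.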

HCT-15 = test: Cytotoxicity against human HCT15 cells assessed as cell growth at 10 uM after 48 hrs by SRB assay; format: functional; settings: HCT-15, 48 h, read-out: Activity
[2] = Cytotoxicity against human UACC257 cells assessed as cell growth at 10 uM after 48 hrs by SRB assay; format: functional; settings: UACC-257, 48 h, read-out: Activity; method in brief: as §4
SK-MEL-5 = test: Cytotoxicity against human SK-MEL-5 cells assessed as cell growth at 10 uM after 48 hrs by SRB assay; format: functional; settings: SK-MEL-5, 48 h, read-out: Activity; method in brief: as §1
MDA-MB-435 = test: Cytotoxicity against human MDA-MB-435 cells assessed as cell growth at 10 uM after 48 hrs by SRB assay; format: functional; settings: MDA-MB-435, 48 h, read-out: Activity; method in brief: as §1
BT-549 = test: Cytotoxicity against human BT549 cells assessed as cell growth at 10 uM after 48 hrs by SRB assay; format: functional; settings: BT-549, 48 h, read-out: Activity; method in brief: as §2
ACHN = test: Cytotoxicity against human ACHN cells assessed as cell growth at 10 uM after 48 hrs by SRB assay; format: functional; settings: read-out: Activity
[3] = biological target: Telomerase reverse transcriptase (Homo sapiens) (UniProt O14746); test: Inhibition of human tert transcriptional activity assessed as SEAP activity at 1 uM after 24 hrs by SEAP reporter assay; parameters: scale not given: the % may be the effect or the level left
Method in brief: (§5)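 Reporter assay for hTERT transcriptional activity using secreted alkaline phosphatase. About 2 × 10³ cells per well were grown for 24 h at 37 °C, then given fresh medium. Buffer was added to the medium: 2 M diethanolamine, 1 mM MgCl2 and 20 mM L-homoarginine. p-Nitrophenyl phosphate was added to 12 mM final. The rate of absorbance increase was read at 405 nm.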

SW-620 = test: Cytotoxicity against human SW620 cells assessed as cell growth at 10 uM after 48 hrs by SRB assay; format: functional; settings: SW-620, 48 h, read-out: Activity; method in brief: as §4
HL-60(TB) [4] = test: Cytotoxicity against human HL-60(TB) cells assessed as cell growth at 10 uM after 48 hrs by SRB assay; format: functional; settings: HL-60, 48 h, read-out: Activity
Method in brief: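 NCI 60-cell panel first-stage screen at a single dose in the HL-60(TB) leukemia line. Cellular protein was measured by sulforhodamine B colorimetry after 48 h of drug exposure. Growth was referenced to a time-zero cell control and to plates not exposed to drug.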

RPMI-8226 = test: Cytotoxicity against human RPMI8226 cells assessed as cell growth at 10 uM after 48 hrs by SRB assay; format: functional; settings: RPMI-8226, 48 h, read-out: Activity; method in brief: as §1
HOP-92 = test: Cytotoxicity against human HOP92 cells assessed as cell growth at 10 uM after 48 hrs by SRB assay; format: functional; settings: HOP-92, 48 h, read-out: Activity; method in brief: as §2
HL-60(TB) [5] = test: Cytotoxicity against human HL-60(TB) cells assessed as growth inhibition after 48 hrs by SRB assay; format: functional
Method in brief: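 NCI 60-cell panel five-concentration stage (0.01, 0.1, 1, 10, 100) in HL-60(TB). Cellular protein was measured by sulforhodamine B colorimetry after 48 h of exposure. A time-zero cell control and untreated plates allowed calculation of GI50, TGI and LC50. These were read from log10 concentration dose-response curves.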

[6] = Cytotoxicity against human H1299 cells assessed as cell viability at 100 uM after 48 hrs by MTT assay; format: functional; settings: NCI-H1299, 48 h, read-out: Activity; method in brief: as §3
T47D = test: Cytotoxicity against human T47D cells assessed as cell growth at 10 uM after 48 hrs by SRB assay; format: functional; settings: read-out: Activity; method in brief: as §4
[7] = Cytotoxicity against human H1299 cells assessed as cell viability at 10 uM after 48 hrs by MTT assay; format: functional; settings: NCI-H1299, 48 h, read-out: Activity; method in brief: as §3
[8] = biological target: Telomerase reverse transcriptase (Homo sapiens) (UniProt O14746); test: Inhibition of human tert transcriptional activity assessed as SEAP activity at 10 uM after 24 hrs by SEAP reporter assay; parameters: scale not given: the % may be the effect or the level left; method in brief: as §5
U-251 = test: Cytotoxicity against human U251 cells assessed as cell growth at 10 uM after 48 hrs by SRB assay; format: functional; settings: U-251, 48 h, read-out: Activity; method in brief: as §4
A549 = test: Cytotoxicity against human A549 cells assessed as cell growth at 10 uM after 48 hrs by SRB assay; format: functional; settings: A549, 48 h, read-out: Activity

Telomerase reverse transcriptase (Homo sapiens), sequence (O14746 whole entry): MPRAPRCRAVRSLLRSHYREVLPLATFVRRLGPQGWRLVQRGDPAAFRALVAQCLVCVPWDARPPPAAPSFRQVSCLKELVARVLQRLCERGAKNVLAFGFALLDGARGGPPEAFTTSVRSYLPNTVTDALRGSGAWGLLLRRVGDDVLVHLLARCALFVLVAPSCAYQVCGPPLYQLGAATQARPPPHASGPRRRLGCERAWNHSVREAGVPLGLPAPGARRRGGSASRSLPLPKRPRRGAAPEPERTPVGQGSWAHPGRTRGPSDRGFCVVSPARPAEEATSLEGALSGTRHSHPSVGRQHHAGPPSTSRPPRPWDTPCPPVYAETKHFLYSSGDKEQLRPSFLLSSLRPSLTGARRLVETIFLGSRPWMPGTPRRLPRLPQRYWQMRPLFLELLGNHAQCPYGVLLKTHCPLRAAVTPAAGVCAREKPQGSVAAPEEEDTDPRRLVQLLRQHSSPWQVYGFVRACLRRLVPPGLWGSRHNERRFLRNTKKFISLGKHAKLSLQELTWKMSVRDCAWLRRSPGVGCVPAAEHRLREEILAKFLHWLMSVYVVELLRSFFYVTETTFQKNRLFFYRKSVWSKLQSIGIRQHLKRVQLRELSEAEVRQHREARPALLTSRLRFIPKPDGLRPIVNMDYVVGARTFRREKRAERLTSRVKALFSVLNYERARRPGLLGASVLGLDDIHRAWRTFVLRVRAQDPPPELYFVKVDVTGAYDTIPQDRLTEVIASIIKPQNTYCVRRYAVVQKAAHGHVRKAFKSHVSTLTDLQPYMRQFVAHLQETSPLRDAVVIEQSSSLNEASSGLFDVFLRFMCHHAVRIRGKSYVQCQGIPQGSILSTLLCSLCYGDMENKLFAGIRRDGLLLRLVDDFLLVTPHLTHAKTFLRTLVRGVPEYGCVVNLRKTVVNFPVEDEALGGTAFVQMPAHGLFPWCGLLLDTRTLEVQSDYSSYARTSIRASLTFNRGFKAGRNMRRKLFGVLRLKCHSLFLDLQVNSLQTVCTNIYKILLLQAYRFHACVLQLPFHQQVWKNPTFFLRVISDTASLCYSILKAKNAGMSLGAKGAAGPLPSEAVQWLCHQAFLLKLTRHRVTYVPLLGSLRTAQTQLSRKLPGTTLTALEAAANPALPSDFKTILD

| SMILES | growth at 10 µM (COLO 205) | growth inhibition (GI) (NCI-H226) | TGI (NCI-H226; NCI-H226, 48 h) | growth at 10 µM (SF-268) | growth at 10 µM (LOX IMVI) | growth at 10 µM (SK-MEL-28) | viability at 1 µM [1] | growth at 10 µM (NCI-H322M) | growth at 10 µM (SNB-75) | growth at 10 µM (HCT-15) | growth at 10 µM [2] | growth at 10 µM (SK-MEL-5) | growth at 10 µM (MDA-MB-435) | growth at 10 µM (BT-549) | growth at 10 µM (ACHN) | Activity [3] | growth at 10 µM (SW-620) | growth at 10 µM (HL-60(TB) [4]) | growth at 10 µM (RPMI-8226) | growth at 10 µM (HOP-92) | further results |
| --- | --- | --- | --- | --- | --- | --- | --- | --- | --- | --- | --- | --- | --- | --- | --- | --- | --- | --- | --- | --- | --- |
| CN(C)CCCSc1nc2ccc3c(c2[nH]1)C(=O)c1ccccc1C3=O | 62% | Dose-dependent effect | 22.1 µM | 53.1% | 28.6% | 102% | 108% | 70.8% | 50.5% | 36.3% | 114% | 62.5% | 72.2% | 75.8% | 24.3% | 100% | 26.4% | 12.7% | -13.7% | 16% | growth inhibition (GI) (HL-60(TB) [5]): Dose-dependent effect; GI50 (HL-60(TB) [5]; HL-60, 48 h): 2.41 µM; TGI (HL-60(TB) [5]; HL-60, 48 h): 8.52 µM; viability at 100 µM [6]: 22%; growth at 10 µM (T47D): 45.8%; viability at 10 µM [7]: 79%; Activity [8]: 86%; growth at 10 µM (U-251): 74.1%; growth at 10 µM (A549): 51.6% |
| CCSc1nc2ccc3c(c2[nH]1)C(=O)c1ccccc1C3=O | 71.8% | Dose-dependent effect | > 100 µM | 75.7% | 36.7% | 97.7% | 109% | 33.4% | 73.3% | 32.3% | 112% | 63.9% | 68.4% | 55.8% | 37.6% | 100% | 84.5% | 62.6% | 28.5% | 75.3% | GI50 (NCI-H226; NCI-H226, 48 h): 14.2 µM; LC50 (NCI-H226; NCI-H226, 48 h): > 100 µM; growth inhibition (GI) (HL-60(TB) [5]): Dose-dependent effect; GI50 (HL-60(TB) [5]; HL-60, 48 h): 5.26 µM; LC50 (HL-60(TB) [5]; HL-60, 48 h): > 100 µM; TGI (HL-60(TB) [5]; HL-60, 48 h): > 100 µM; viability at 100 µM [6]: 73%; growth at 10 µM (T47D): 30.8%; viability at 10 µM [7]: 127%; Activity [8]: 90%; growth at 10 µM (U-251): 65%; growth at 10 µM (A549): 101% |
